Assay results taken from ChEMBL document CHEMBL3400140, “Design, synthesis, and structure-activity relationships of 1-ethylpyrazole-3-carboxamide compounds as novel hypoxia-inducible factor (HIF)-1 inhibitors” (Bioorg Med Chem, 2015).
pIC50: −log10 of the molar value. Active and inactive are the calls of the source. The calls are words filed in the database; no cut-off is given here.

Tests used:
[1] = Inhibition of cell proliferation of human HT1080 cells after 72 hrs by WST-8 dye based cell counting assay; type: functional; settings: HT-1080, 72 h
Procedure, shortened: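 HT1080 cells seeded at 1.0 × 10³/well and kept under hypoxia (1% O₂); growth read 72 h after compound addition with WST-8 reagent, absorbance at 450 nm.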

[2] = target: T1, Hypoxia inducible factors; HIF-1-alpha, HIF-2-alpha (Homo sapiens, UniProt Q16665+Q99814); assay: Inhibition of HIF1 in human HT1080 cells transfected with 5xHRE/pGL3/VEGF/E1b reporter plasmid pre-incubated for 1 hr followed by incubation under hypoxia conditions for 24 hrs by HRE-driven luciferase reporter gene assay; type: cell-based; settings: for IC50: ht-1080
HT-1080 [3] = assay: Inhibition of cell migration of scratched human HT1080 cells monolayers at 100 uM after 48 hrs by phase contrast microscopy based wound-healing assay; type: functional
[4] = target: T1, Hypoxia inducible factors; HIF-1-alpha, HIF-2-alpha; assay: Inhibition of HIF1-mediated carbonic anhydrase 9 gene expression in human HT1080 cells at 100 uM after 16 hrs by real time PCR method; type: cell-based; settings: HT-1080
Procedure, shortened: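 HT1080 cells exposed to compounds at 100 µM for 16 h; CAIX mRNA measured by quantitative PCR normalized to 18S rRNA, expressed relative to the normoxic value.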

HT-1080 [5] = assay: Effect on HIF-1alpha gene expression in human HT1080 cells up to 100 uM after 4 hrs by real time PCR method; type: functional, cell-based
Procedure, shortened: (§1)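 HT1080 cells treated 4 h with compound; mRNA of CAIX, HIF-1a and HIF-1b quantified by real-time PCR, normalized to 18S rRNA and expressed relative to DMSO-treated cells.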

[6] = target: T1, Hypoxia inducible factors; HIF-1-alpha, HIF-2-alpha; assay: Inhibition of HIF1-mediated carbonic anhydrase 9 gene expression in human HT1080 cells at 1 to 100 uM after 4 hrs by real time PCR method; type: cell-based; settings: HT-1080; procedure, shortened: as §1
HT-1080 [7] = assay: Effect on HIF-1beta gene expression in human HT1080 cells up to 100 uM after 4 hrs by real time PCR method; type: functional, cell-based; procedure, shortened: as §1

SMILES	IC50 [2] [µM]	inhibition [4]	inhibition [6]	inhibition ([2]; HT-1080)	pIC50 [1]	inhibition (HT-1080 [3])	Activity (HT-1080 [5])	Activity (HT-1080 [7])
CCn1cc(NC(=O)c2ccc(Cc3c(C)noc3C)o2)c(C(N)=O)n1	> 100				< 4.00			
CCn1cc(NC(=O)c2ccc(Cn3nc(C)c(Br)c3C)o2)c(C(N)=O)n1	8.1	Active			5.15	Active		
CCn1cc(NC(=O)c2ccc(Cn3nc(C)cc3C)o2)c(C(=O)N(C)C)n1	> 100				4.12			
CCn1cc(NC(=O)c2ccc(Cn3nc(C)cc3C)s2)c(C(N)=O)n1	> 100				< 4.00			
CCn1cc(NC(=O)c2ccc(Cn3cccn3)o2)c(C(N)=O)n1	81.8				4.12			
CCn1cc(NC(=O)c2ccc(Cn3nc(C)c(Cl)c3C)o2)c(C(N)=O)n1	8.7	Active			5.13	Active		
CCn1cc(NC(=O)c2cccc(Cn3nc(C)cc3C)c2)c(C(N)=O)n1	72				4.30			

Now from value to compound, other results behind:

IC50 [2] [µM]	inhibition [4]	inhibition [6]	inhibition ([2]; HT-1080)	SMILES	pIC50 [1]	inhibition (HT-1080 [3])	Activity (HT-1080 [5])	Activity (HT-1080 [7])
> 100				Cc1cc(C)n(Cc2ccc(C(=O)Nc3cnn4c3C(=O)NCC4)o2)n1	< 4.00			
19.4				CCn1cc(NC(=O)c2ccc(Cn3nc(C)cc3C)o2)c(C(=O)NC)n1	4.74			
19.1		Dose-dependent effect	Dose-dependent effect	CCn1cc(NC(=O)c2ccc(Cn3nc(C)cc3C)o2)c(C(N)=O)n1	4.82	Active	inactive	inactive
> 100	inactive			CCn1ncc(NC(=O)c2ccc(Cn3nc(C)cc3C)o2)c1C(N)=O	< 4.00			
71.6				Cc1cc(C)n(Cc2ccc(C(=O)Nc3c[nH]nc3C(N)=O)o2)n1	4.18			
